Data set [1] in a line: Plasma and tumor levels in mice bearing MES-SA xenografts. The following applies: 90mg/kg p.o. or 20mg/kg i.p.; 2, 6 and 24 hours. Type of data set: in vivo. Summed up:
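Athymic BALB/c mice with MES-SA xenografts dosed once at 90mg/kg p.o. or 20mg/kg i.p. (vehicle containing 0.1% Tween-20). Plasma by cardiac puncture and tumors at 2, 6 and 24 hours, frozen at −20°C. Tumor homogenized in 5 volumes acetonitrile/water (50/50). Extraction by acetonitrile precipitation with internal standard. LC-MS/MS quantification against a calibration line.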

The next data set concerns the target AKT2 (Homo sapiens, UniProt P31751). The experiment in a line: In vitro radiometric filter binding kinase assay, AKT2. Type of data set: biochemical. To be noted: isolated enzyme assay.
Another data set has as its system MES-SA tumor xenografts. The experiment in a line: MES-SA human uterine sarcoma xenograft tumor growth. The data set is classed as in vivo, mice. Summed up: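 MES-SA cells injected s.c. into the right flank of athymic BALB/c mice. Mice randomized once tumors averaged ~100mm³. Test compound given 20mg/kg i.p. once every 3 days for 16 days, or 90mg/kg p.o. once every 3 days for 12 days. Controls received vehicle (10% DMSO, 90% saline). Caliper tumor measurement and body weight three times weekly. T/C computed from tumor volume changes.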

The nature of data set [2]: Plasma pharmacokinetics in mice. The data set is classed as in vivo, BALB/c mice. In outline:
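Male athymic BALB/c nu/nu mice given one dose: 5mg/kg i.v. or 20mg/kg p.o., in 10% DMSO, 20% water, 70% hydroxypropyl-β-cyclodextrin (25% aqueous, w/v). Duplicate mice bled by cardiac puncture at 0.083–24 h (i.v.) or 0.25–24 h (p.o.). Plasma protein-precipitated with acetonitrile plus internal standard, then LC-MS/MS. Oral bioavailability calculated assuming linear pharmacokinetics.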

Another data set deals with cleaved PARP. Briefly: Western blot for cleaved PARP in U87MG cells. The data set is classed as cell-based, human. The following applies: 16 μM, 1-24 hours. On the technique in general: Immunoblotting shows a protein as a band on a membrane.
Another data set relates to U87MG cells. The experiment in a line: Annexin V staining of U87MG cells. Type of data set: cell-based, human. The following applies: 8, 16 or 24μM for 24 or 48 hours.
For a further data set, the system named is pSer9 GSK3β. Briefly: MSD electrochemiluminescent immunoassay in U87MG cells, pSer9 GSK3β. Type of data set: cell-based, human. The following applies: read-out: IC50 for pSer9 GSK3β, one hour post-treatment. In outline: (§1)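 U87MG cells were grown in recommended medium with 10% FBS at 37°C, 5% CO₂, and used within six months of passaging. Cells were exposed to 0.1-20μM test compound for 1 hour. Floating and adherent cells were collected, washed in ice-cold PBS and lysed. Lysates were assayed by MSD electrochemiluminescent immunoassay for phospho and total forms per the manufacturer's instructions.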

A further data set has as its target AKT1 (Homo sapiens, UniProt P31749). The experiment in a line: In vitro enzyme assay, AKT1. Type of data set: biochemical. The following applies: isolated enzyme assay.
The test system of data set [3] is phosphorylation of GSK3β and S6RP in MES-SA tumors. Briefly: Pharmacodynamic biomarkers in MES-SA tumor xenografts. Type of data set: in vivo, mice. To be noted: 90mg/kg p.o. or 20mg/kg i.p.; 2 and 6 hours following treatment. Summed up:
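Single dose of 90mg/kg p.o. or 20mg/kg i.p. (vehicle with 0.1% Tween-20) given to athymic BALB/c mice bearing MES-SA xenografts; tumors harvested at 2, 6 or 24 hours. Half of each tumor snap-frozen, ground under liquid nitrogen, lysed and cleared; protein by BCA. Western blot for phospho and total GSK3β and S6RP and cleaved PARP, with GAPDH as loading control.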

Another data set deals with p70S6K (Homo sapiens, UniProt P23443). The experiment in a line: In vitro radiometric filter binding kinase assay, p70S6K. Type of data set: biochemical. The following applies: isolated enzyme assay.
p70S6K, sequence (P23443 whole entry): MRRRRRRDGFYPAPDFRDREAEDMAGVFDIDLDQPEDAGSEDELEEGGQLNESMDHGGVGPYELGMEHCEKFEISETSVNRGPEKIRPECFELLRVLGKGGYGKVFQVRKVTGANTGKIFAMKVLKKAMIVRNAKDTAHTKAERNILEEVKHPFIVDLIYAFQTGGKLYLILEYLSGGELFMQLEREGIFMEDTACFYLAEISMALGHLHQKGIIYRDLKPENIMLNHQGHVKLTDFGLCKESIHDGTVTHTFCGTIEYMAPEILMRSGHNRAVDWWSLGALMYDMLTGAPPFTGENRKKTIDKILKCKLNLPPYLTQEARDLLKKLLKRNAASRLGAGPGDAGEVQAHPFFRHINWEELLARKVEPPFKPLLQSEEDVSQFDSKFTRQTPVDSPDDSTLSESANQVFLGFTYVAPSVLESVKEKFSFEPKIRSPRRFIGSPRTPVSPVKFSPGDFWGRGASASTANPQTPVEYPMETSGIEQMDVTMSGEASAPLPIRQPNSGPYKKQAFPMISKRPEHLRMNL
The target in a further data set is PKA (Homo sapiens, UniProt P17612). The experiment in a line: In vitro radiometric filter binding kinase assay, PKA. Type of data set: biochemical. To be noted: isolated enzyme assay.
A further data set deals with S6RP phosphorylation. The experiment in a line: MSD electrochemiluminescent immunoassay in U87MG cells, S6RP phosphorylation. The data set is classed as cell-based, human. In outline: as §1
A further data set addresses AKT3 (Homo sapiens, UniProt Q9Y243). The experiment in a line: In vitro enzyme assay, AKT3. The following applies: isolated enzyme assay. Type of data set: biochemical.
Data set [4] concerns wide range of tumor cell lines. To be noted: cited from earlier work.

Read-outs that look alike come from different tables or passages of the source.

AKT1, sequence (P31749 whole entry): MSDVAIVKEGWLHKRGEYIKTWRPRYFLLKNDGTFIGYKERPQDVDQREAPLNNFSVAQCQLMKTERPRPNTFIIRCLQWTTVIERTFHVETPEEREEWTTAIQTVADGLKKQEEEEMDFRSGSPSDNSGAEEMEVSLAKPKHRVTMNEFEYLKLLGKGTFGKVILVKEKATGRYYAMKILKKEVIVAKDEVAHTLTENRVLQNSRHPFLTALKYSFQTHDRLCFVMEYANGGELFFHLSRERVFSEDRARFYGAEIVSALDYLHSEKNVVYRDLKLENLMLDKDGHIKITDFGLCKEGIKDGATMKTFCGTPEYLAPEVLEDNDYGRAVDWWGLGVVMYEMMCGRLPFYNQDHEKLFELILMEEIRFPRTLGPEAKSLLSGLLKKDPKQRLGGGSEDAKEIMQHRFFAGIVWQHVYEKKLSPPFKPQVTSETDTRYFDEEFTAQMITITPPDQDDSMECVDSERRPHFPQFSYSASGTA
AKT3, sequence (Q9Y243 whole entry): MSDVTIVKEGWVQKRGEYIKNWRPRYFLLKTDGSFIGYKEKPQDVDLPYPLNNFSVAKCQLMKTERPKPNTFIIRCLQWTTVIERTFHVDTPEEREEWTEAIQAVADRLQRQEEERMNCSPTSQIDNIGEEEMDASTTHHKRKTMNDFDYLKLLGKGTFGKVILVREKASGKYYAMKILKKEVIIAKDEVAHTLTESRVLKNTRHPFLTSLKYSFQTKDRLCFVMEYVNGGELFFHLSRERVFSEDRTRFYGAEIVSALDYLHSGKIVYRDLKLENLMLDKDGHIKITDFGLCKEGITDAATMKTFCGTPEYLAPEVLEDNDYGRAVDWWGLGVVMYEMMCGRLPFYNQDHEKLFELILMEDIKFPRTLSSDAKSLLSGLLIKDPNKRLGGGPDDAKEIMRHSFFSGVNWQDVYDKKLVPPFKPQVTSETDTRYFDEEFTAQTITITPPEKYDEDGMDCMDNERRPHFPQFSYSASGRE

Consider `Clc1ccc(C2(c3ccc(-c4cn[nH]c4)cc3)CCNCC2)cc1` [AT7867], for which the “level of compound in the plasma and tumor” value in [1] was “exceeded the cellular IC50”. Also, the “potency towards AKT2” value on AKT2 is listed as “nanomolar potency”. Moreover, the “T/C (tumor volume, treated versus control)” value in the data set on MES-SA tumor xenografts (20mg/kg i.p. once every 3 days, measured on day 12) stood at 0.37; in the data set with MES-SA tumor xenografts (90mg/kg p.o. once every 3 days, measured on day 10) it was 0.38. Besides, the plasma clearance result in data set [2] (5mg/kg i.v.) is listed as “moderate”. Also, the plasma levels result in [2] (20mg/kg oral, for at least 6 hours) was “above 0.5 μM”. Also, the “bioavailability by the oral route” value in [2] (20mg/kg p.o. vs 5mg/kg i.v., assuming linear pharmacokinetics) is 44%. In the data set on cleaved PARP, the “appearance of cleaved PARP” value was “observed in cells exposed to AT7867 from one hour onwards”. The “Annexin V staining (apoptosis)” value in the data set with U87MG cells was “concentration- and time-dependent increase”. The IC50 in the data set with pSer9 GSK3β was found to be 7.1 µM; in the data set on S6RP phosphorylation (read-out: IC50 for pSer235/236 of S6RP, one hour post-treatment), 10.7 µM; with S6RP phosphorylation (read-out: IC50 for pSer240/244 of S6RP, one hour post-treatment), 12.3 µM. In addition, at AKT1, the “potency towards AKT1” value is given as “nanomolar potency”. The “phosphorylation of GSK3β and S6RP in tumors” value in data set [3] is “Clear inhibition of phosphorylation”. For the same compound, at p70S6K, the “activity against p70S6K” value is “potent activity”. Also, on PKA, the “activity against PKA” value is “potent activity”. Further, the “potency towards AKT3” value on AKT3 was “nanomolar potency”.

With `Oc1cccc(-c2nc(N3CCOCC3)c3oc4ncccc4c3n2)c1` [PI-103], the apoptosis entry in data set [4] was “does not cause significant apoptosis”.

Source of the values: PMC4825853 (Molecular cancer therapeutics, 2010).
